Assay results taken from ChEMBL document CHEMBL2177085 (J Med Chem, 2012).

Experiments:
MKN-45 [1] = assay: Cytotoxic activity against human MKN45 cells assessed as cell viability at 20 uM incubated for 5 days by MTT assay; assay type: functional; conditions: MKN-45, 120 h, read-out: Activity
How it was run: (§1)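 MTT viability: exponentially growing cells, 10 000 viable cells/well in RPMI plated overnight, then exposed to test compounds for 3 days (HT-29, Molm-14) or 5 days (Mkn-45) at 37 °C, 5% CO2. MTT added for 4 h, then SDS/HCl solubilization overnight and absorbance read at 562 nm. Viability is expressed relative to untreated cells (100%). Triplicate.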

MKN-45 [2] = assay: Cytotoxic activity against human MKN45 cells assessed as cell viability at 50 uM incubated for 5 days by MTT assay; assay type: functional; conditions: MKN-45, 120 h, read-out: Activity; how it was run: as §1
MKN-45 [3] = assay: Cytotoxic activity against human MKN45 cells assessed as cell viability at 5 uM incubated for 5 days by MTT assay; assay type: functional; conditions: MKN-45, 120 h, read-out: Activity; how it was run: as §1
[4] = target: Protein kinase C gamma type (Homo sapiens) (UniProt P05129); assay: Inhibition of PKCgamma assessed as enzyme residual activity at 10 uM relative to untreated control
How it was run: (§2)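 Residual kinase activity at 10 μM compound, determined by a commercial kinase profiling service (Millipore) across 15 kinases of different classes. Each compound tested in duplicate.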

HUVEC = assay: Induction of apoptosis in human HUVEC assessed as accumulation at subG1 phase at 2.6 uM incubated for 4 days by flow cytometry (reference value: 15.4 +/- 1.5%); assay type: functional
MKN-45 [5] = assay: Induction of apoptosis in human MKN45 assessed as accumulation at subG1 phase at 20 uM incubated for 7 days by flow cytometry (reference value: 10.9 +/- 3.2%); assay type: functional
MKN-45 [6] = assay: Induction of apoptosis in human MKN45 assessed as accumulation at subG1 phase at 10 uM incubated for 7 days by flow cytometry (reference value: 10.9 +/- 3.2%); assay type: functional
MOLM-14 [7] = assay: Cytotoxic activity against human MOLM14 cells assessed as cell viability at 0.5 uM incubated for 3 days by MTT assay; assay type: functional; conditions: MOLM-14, 72 h, read-out: Activity; how it was run: as §1
[8] = target: Cyclin-dependent kinase 1/cyclin B1 (Homo sapiens) (UniProt P06493+P14635); assay: Inhibition of CDK1/cyclinB assessed as enzyme residual activity at 10 uM relative to untreated control; assay type: protein-complex assay; how it was run: as §2
MOLM-14 [9] = assay: Cytotoxic activity against human MOLM14 cells assessed as cell viability at 20 uM incubated for 3 days by MTT assay; assay type: functional; conditions: MOLM-14, 72 h, read-out: Activity; how it was run: as §1
[10] = target: Glycogen synthase kinase-3 beta (Homo sapiens, UniProt P49841); assay: Inhibition of GSK3beta assessed as enzyme residual activity at 10 uM relative to untreated control; how it was run: as §2
[11] = target: Platelet-derived growth factor receptor beta (Homo sapiens) (UniProt P09619); assay: Inhibition of PDGFRbeta assessed as enzyme residual activity at 10 uM relative to untreated control; how it was run: as §2
[12] = target: Receptor-type tyrosine-protein kinase FLT3 (Homo sapiens) (UniProt P36888); assay: Inhibition of FLT3 assessed as enzyme residual activity at 10 uM relative to untreated control; how it was run: as §2
MOLM-14 [13] = assay: Cytotoxic activity against human MOLM14 cells assessed as cell viability at 50 uM incubated for 3 days by MTT assay; assay type: functional; conditions: MOLM-14, 72 h, read-out: Activity; how it was run: as §1

Chain of Cyclin-dependent kinase 1/cyclin B1 (Homo sapiens) (P06493 whole entry, looked up): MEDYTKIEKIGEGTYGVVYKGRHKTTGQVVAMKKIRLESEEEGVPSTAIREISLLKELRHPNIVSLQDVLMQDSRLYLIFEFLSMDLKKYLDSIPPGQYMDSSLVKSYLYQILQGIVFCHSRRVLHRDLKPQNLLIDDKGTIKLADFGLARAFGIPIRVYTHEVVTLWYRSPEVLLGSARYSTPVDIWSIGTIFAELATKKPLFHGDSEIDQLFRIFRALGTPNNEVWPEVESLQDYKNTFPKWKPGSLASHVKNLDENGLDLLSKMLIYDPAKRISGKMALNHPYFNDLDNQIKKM
Chain of Cyclin-dependent kinase 1/cyclin B1 (Homo sapiens) (P14635 whole entry, looked up): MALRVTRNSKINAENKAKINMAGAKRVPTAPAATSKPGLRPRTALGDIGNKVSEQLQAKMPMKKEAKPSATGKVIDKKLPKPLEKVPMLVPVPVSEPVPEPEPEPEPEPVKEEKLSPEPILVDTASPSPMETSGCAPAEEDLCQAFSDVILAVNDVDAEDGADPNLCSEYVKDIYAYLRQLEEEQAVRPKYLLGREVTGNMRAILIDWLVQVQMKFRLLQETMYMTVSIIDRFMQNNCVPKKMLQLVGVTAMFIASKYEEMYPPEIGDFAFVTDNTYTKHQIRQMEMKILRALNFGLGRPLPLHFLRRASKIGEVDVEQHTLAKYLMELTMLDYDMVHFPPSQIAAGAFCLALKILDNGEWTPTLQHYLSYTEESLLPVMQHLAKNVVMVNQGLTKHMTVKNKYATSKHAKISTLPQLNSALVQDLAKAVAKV
Chain of Platelet-derived growth factor receptor beta (Homo sapiens) (P09619 whole entry): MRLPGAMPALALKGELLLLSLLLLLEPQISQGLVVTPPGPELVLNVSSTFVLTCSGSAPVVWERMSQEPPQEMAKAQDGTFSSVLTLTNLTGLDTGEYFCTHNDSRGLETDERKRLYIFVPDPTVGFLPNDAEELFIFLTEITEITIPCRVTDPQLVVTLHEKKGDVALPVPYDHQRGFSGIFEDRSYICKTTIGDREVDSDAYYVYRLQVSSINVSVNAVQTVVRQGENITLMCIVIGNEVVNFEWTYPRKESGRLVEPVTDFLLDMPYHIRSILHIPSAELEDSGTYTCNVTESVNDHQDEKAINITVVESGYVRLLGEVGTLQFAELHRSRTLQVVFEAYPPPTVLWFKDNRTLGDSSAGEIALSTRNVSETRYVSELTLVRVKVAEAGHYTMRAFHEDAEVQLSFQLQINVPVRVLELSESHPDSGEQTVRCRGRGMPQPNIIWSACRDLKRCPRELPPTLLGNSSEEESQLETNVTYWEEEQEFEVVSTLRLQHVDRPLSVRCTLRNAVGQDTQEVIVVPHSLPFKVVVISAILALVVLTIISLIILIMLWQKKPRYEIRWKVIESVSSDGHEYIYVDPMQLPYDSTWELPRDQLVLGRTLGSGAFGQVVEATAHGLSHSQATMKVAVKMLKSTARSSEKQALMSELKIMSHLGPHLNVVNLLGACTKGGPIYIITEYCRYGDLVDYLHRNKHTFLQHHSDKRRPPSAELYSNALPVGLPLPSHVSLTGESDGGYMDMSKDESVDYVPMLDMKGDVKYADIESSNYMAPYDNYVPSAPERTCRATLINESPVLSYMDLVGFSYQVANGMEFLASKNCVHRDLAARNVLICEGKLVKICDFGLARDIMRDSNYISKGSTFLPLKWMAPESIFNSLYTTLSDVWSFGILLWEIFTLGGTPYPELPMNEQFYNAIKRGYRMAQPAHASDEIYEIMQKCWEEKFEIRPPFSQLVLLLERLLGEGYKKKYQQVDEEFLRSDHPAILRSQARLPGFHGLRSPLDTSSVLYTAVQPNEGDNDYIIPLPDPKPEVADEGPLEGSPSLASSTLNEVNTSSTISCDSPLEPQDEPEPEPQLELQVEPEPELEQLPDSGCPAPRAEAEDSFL
Chain of Receptor-type tyrosine-protein kinase FLT3 (Homo sapiens) (P36888 whole entry): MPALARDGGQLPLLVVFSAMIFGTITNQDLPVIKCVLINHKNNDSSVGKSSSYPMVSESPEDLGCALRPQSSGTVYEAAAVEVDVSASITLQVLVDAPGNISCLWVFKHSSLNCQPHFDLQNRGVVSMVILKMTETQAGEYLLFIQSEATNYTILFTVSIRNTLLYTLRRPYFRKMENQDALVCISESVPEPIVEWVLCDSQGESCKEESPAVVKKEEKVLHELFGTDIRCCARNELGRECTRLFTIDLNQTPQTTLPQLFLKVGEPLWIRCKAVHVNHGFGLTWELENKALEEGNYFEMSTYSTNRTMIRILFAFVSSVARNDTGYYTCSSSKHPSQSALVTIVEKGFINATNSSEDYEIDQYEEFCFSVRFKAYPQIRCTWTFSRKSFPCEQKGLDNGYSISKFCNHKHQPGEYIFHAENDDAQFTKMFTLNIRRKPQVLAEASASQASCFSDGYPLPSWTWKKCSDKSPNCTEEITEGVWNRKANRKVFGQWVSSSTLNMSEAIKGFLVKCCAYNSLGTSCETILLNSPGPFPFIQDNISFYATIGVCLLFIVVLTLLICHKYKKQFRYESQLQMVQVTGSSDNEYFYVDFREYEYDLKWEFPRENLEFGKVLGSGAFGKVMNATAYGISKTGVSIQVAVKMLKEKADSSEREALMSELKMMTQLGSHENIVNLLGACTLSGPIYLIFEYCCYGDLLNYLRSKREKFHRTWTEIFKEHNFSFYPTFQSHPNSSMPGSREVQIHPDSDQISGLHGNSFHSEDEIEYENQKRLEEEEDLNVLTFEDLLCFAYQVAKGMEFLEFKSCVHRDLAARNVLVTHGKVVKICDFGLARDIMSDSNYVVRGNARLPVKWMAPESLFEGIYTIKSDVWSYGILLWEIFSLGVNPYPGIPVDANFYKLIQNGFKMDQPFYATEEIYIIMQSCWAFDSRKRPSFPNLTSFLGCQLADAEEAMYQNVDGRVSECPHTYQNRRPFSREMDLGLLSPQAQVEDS
Chain of Glycogen synthase kinase-3 beta (P49841 whole entry, looked up): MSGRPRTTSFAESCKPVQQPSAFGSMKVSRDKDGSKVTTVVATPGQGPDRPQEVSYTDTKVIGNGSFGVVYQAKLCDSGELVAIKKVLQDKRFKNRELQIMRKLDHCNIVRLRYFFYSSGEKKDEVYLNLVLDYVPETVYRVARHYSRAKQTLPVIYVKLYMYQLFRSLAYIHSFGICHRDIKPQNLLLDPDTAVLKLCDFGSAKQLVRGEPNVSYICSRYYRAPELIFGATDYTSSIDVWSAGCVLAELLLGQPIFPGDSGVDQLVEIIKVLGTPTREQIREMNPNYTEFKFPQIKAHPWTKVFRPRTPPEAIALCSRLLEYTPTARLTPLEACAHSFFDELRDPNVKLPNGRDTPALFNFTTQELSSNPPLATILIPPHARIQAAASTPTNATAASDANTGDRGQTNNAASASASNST

Q: How did the viability at 20 µM (MKN-45 [1]) turn out when `COc1cc(C2=C(c3c[nH]c4cnccc34)C(=O)NC2=O)cc(OC)c1OC` was run?
A: Its viability at 20 µM is 101%.

Q: What about the viability at 50 µM (MKN-45 [2]) of the same compound?
A: Its viability at 50 µM is 68.6%.

Q: And the viability at 5 µM (MKN-45 [3])?
A: Its viability at 5 µM is 105%.

Q: What about the Activity [4] of the same compound?
A: Its Activity is 83%.

Q: What about the Activity (HUVEC) of the same compound?
A: The Activity was 66.3%.

Q: What about the Activity (MKN-45 [5]) of the same compound?
A: The Activity was 28.3%.

Q: What about the Activity (MKN-45 [6]) of the same compound?
A: The Activity was 16.5%.

Q: And the viability at 0.5 µM (MOLM-14 [7])?
A: Its viability at 0.5 µM is 73.4%.

Q: And the Activity [8]?
A: Its Activity is 80%.

Q: What about the viability at 20 µM (MOLM-14 [9]) of the same compound?
A: Its viability at 20 µM is 5.39%.

Q: What about the Activity [10] of the same compound?
A: Its Activity is 2%.

Q: What about the Activity [11] of the same compound?
A: The Activity was 106%.

Q: And the Activity [12]?
A: Its Activity is 0%.

Q: And the viability at 50 µM (MOLM-14 [13])?
A: The viability at 50 µM was 2.4%.
